Measured values from ChEMBL document CHEMBL1149101, “New antibacterial agents derived from the DNA gyrase inhibitor cyclothialidine” (J Med Chem, 2004).
Converted amounts (≈) assume the structure as drawn.

Experiments:
Micrococcus luteus = test: Minimum inhibitory concentration against Micrococcus luteus ATCC 8340; type: functional
Method in brief: (§1)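 Agar dilution per NCCLS in BB2 agar + 1% Isovitalex + 7.5% sheep blood + menadione, compound added to melted medium at 50 °C. About 10⁴ CFU/spot from diluted overnight cultures, multipoint-inoculated.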

Neisseria meningitidis = test: Minimum inhibitory concentration against Neisseria meningitides 69480; type: functional; method in brief: as §1
Staphylococcus aureus [1] = test: Minimum inhibitory concentration against Staphylococcus aureus 887; type: functional; method in brief: as §1
[2] = biological target: DNA gyrase (Escherichia coli) (UniProt P0AES6+P0AES4)
Streptococcus pyogenes = test: Minimum inhibitory concentration against Streptococcus pyogenes b15
Escherichia coli = test: Minimum inhibitory concentration against Escherichia coli 25922; type: functional
Method in brief: (§2)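 NCCLS agar dilution on Mueller–Hinton agar, compound incorporated into melted medium at 50 °C. Inoculum about 10⁴ CFU/spot from diluted overnight cultures, multipoint-applied.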

Enterococcus faecalis = test: Minimum inhibitory concentration against Enterococcus faecalis 6; type: functional; method in brief: as §2
Staphylococcus aureus [3] = test: Minimum inhibitory concentration against Staphylococcus aureus Smith; type: functional; method in brief: as §2
Staphylococcus aureus [4] = test: Minimum inhibitory concentration against Staphylococcus aureus ATCC 25923; type: functional; method in brief: as §2
[5] = test system: Stenotrophomonas maltophilia; test: Minimum inhibitory concentration against Xanthomonas maltophilia AC739; type: functional; method in brief: as §2
[6] = test system: Staphylococcus epidermidis; test: Minimum inhibitory concentration against Staphylococcus epidermidis 16/2; type: functional; method in brief: as §2
[7] = Streptococcus pyogenes, read-out: MIC
[8] = Staphylococcus aureus, read-out: MIC
[9] = Staphylococcus aureus, ATCC 25923, read-out: MIC

MIC (Micrococcus luteus) | MIC (Neisseria meningitidis) | MIC (Staphylococcus aureus [1]) | MNEC [2] | MIC (Streptococcus pyogenes; [7]) | MIC (Escherichia coli) | MIC (Enterococcus faecalis) | MIC (Staphylococcus aureus [3]; [8]) | MIC (Staphylococcus aureus [4]; [9]) | MIC [5] | MIC [6] | MIC (Streptococcus pyogenes) | MIC (Staphylococcus aureus [3]) | MIC (Staphylococcus aureus [4]) | Compound
8 µg/mL (≈ 15.3 µM) | 4 µg/mL (≈ 7.64 µM) | 16 µg/mL (≈ 30.6 µM) | 0.1 µg/mL | 16 µg/mL (≈ 30.6 µM) |  |  |  |  |  |  |  |  |  | C=CCNC(=O)[C@@H]1CSCc2c(O)cc(OC)c(C)c2C(=O)OC[C@H](NC(=O)OC(C)(C)C)C(=O)N1
> 64 µg/mL |  | > 64 µg/mL | 10 µg/mL | > 64 µg/mL |  |  |  |  |  |  |  |  |  | COc1cc(O)c2c(c1C)C(=O)OC[C@H](NC(=O)OC(C)(C)C)C(=O)N[C@H](C(=O)O)CSC2
16 µg/mL (≈ 40.3 µM) | 8 µg/mL (≈ 20.1 µM) | 16 µg/mL (≈ 40.3 µM) | 0.4 µg/mL | 16 µg/mL (≈ 40.3 µM) |  |  |  |  |  |  |  |  |  | COC(=O)[C@@H]1CSCc2c(O)cc(OC)c(C)c2C(=O)OC[C@H](C)C(=O)N1
16 µg/mL (≈ 33.1 µM) | 4 µg/mL (≈ 8.27 µM) | > 64 µg/mL | 0.1 µg/mL | 16 µg/mL (≈ 33.1 µM) |  |  |  |  |  |  |  |  |  | COc1cc(O)c2c(c1C)C(=O)OC[C@H](NC(=O)OC(C)(C)C)C(=O)N[C@H](C(N)=O)CSC2
16 µg/mL (≈ 32.1 µM) | 16 µg/mL (≈ 32.1 µM) | 64 µg/mL (≈ 128 µM) | 0.2 µg/mL | 64 µg/mL (≈ 128 µM) | > 64 µg/mL | 64 µg/mL (≈ 128 µM) | 128 µg/mL (≈ 257 µM) | > 64 µg/mL | > 64 µg/mL | 64 µg/mL (≈ 128 µM) | 64 µg/mL (≈ 128 µM) |  |  | COC(=O)[C@@H]1CSCc2c(O)cc(OC)c(C)c2C(=O)OCC(NC(=O)OC(C)(C)C)C(=O)N1 (stereo partly specified)
16 µg/mL (≈ 35.1 µM) |  | > 64 µg/mL | 0.2 µg/mL | > 64 µg/mL |  |  |  |  |  |  |  |  |  | COC(=O)[C@@H]1CSCc2c(O)cc(O)c(C)c2C(=O)OCC(NC(=O)CCO)C(=O)N1 (stereo partly specified)
128 µg/mL (≈ 300 µM) | 32 µg/mL (≈ 75 µM) | > 64 µg/mL | 0.4 µg/mL | > 64 µg/mL |  |  |  |  |  |  |  |  |  | COC(=O)[C@@H]1CSCc2c(O)cc(O)c(C)c2C(=O)OC[C@H](NC(C)=O)C(=O)N1
> 64 µg/mL |  | > 64 µg/mL | 1 µg/mL |  |  |  |  |  |  |  |  |  |  | COC(=O)[C@@H]1CSCc2c(O)cc(O)c(C)c2C(=O)OC[C@H](N)C(=O)N1
64 µg/mL (≈ 136 µM) | 64 µg/mL (≈ 136 µM) | > 64 µg/mL | 2.5 µg/mL | 64 µg/mL (≈ 136 µM) |  |  |  |  |  |  |  |  |  | COc1cc(O)c2c(c1C)C(=O)OC[C@H](NC(=O)OC(C)(C)C)C(=O)N[C@H](CO)CSC2
 |  |  | 0.01 µg/mL | 1 µg/mL (≈ 2.34 µM) | > 64 µg/mL | 1 µg/mL (≈ 2.34 µM) | 0.25 µg/mL (≈ 0.585 µM) | 0.5 µg/mL (≈ 1.17 µM) | 8 µg/mL (≈ 18.7 µM) | < 0.12 µg/mL |  | 0.25 µg/mL (≈ 0.585 µM) | 0.5 µg/mL (≈ 1.17 µM) | COC(=O)[C@@H]1CSCc2c(O)cc(OC)c(C)c2C(=O)OCCCC/C(S)=N/1
128 µg/mL (≈ 214 µM) |  | > 64 µg/mL | 1 µg/mL |  |  |  |  |  |  |  |  |  |  | COC(=O)[C@@H]1CSCc2c(O)cc(O)c(C)c2C(=O)OCC(NC(=O)[C@H]2C(O)CCN2C(=O)OC(C)(C)C)C(=O)N1 (stereo partly specified)
 |  |  | 0.05 µg/mL | 4 µg/mL (≈ 10 µM) | > 64 µg/mL | 4 µg/mL (≈ 10 µM) | 2 µg/mL (≈ 5.01 µM) | 2 µg/mL (≈ 5.01 µM) | 8 µg/mL (≈ 20 µM) | 0.5 µg/mL (≈ 1.25 µM) |  | 2 µg/mL (≈ 5.01 µM) | 2 µg/mL (≈ 5.01 µM) | COC(=O)[C@@H]1CSCc2c(O)cc(OC)c(C)c2C(=O)OCC/C(S)=N/1
8 µg/mL (≈ 13.4 µM) | 64 µg/mL (≈ 107 µM) | > 64 µg/mL | 0.05 µg/mL | 32 µg/mL (≈ 53.5 µM) |  |  |  |  |  |  |  |  |  | COC(=O)[C@@H]1CSCc2c(O)cc(O)c(C)c2C(=O)OCC(NC(=O)[C@@H]2C(O)CCN2C(=O)OC(C)(C)C)C(=O)N1 (stereo partly specified)
64 µg/mL (≈ 110 µM) |  | > 64 µg/mL | 2.5 µg/mL | > 64 µg/mL |  |  |  |  |  |  |  |  |  | COC(=O)[C@@H]1CSCc2c(O)cc(O)c(C)c2C(=O)OC[C@H](NC(=O)[C@@H]2CCCN2C(=O)OC(C)(C)C)C(=O)N1
128 µg/mL (≈ 264 µM) | 32 µg/mL (≈ 66 µM) |  | 1 µg/mL |  |  |  |  |  |  |  |  |  |  | COC(=O)[C@@H]1CSCc2c(O)cc(O)c(C)c2C(=O)OC[C@@H](NC(=O)OC(C)(C)C)C(=O)N1
64 µg/mL (≈ 161 µM) | 64 µg/mL (≈ 161 µM) | > 64 µg/mL | 4 µg/mL | > 64 µg/mL |  |  |  |  |  |  |  |  |  | COC(=O)[C@@H]1CSCc2c(O)cc(OC)c(C)c2C(=O)OC[C@@H](C)C(=O)N1
> 128 µg/mL | > 128 µg/mL |  | > 100 µg/mL |  |  |  |  |  |  |  |  |  |  | COC(=O)[C@@H]1CSCc2c(N)cccc2C(=O)OCC(NC(=O)[C@H](CO)NC(=O)OC(C)(C)C)C(=O)N1 (stereo partly specified)
